Experimental data published in ChEMBL document CHEMBL1143720, “Vasorelaxant activity of diterpenes from Croton zambesicus and synthetic trachylobanes and their structure-activity relationships” (J Nat Prod, 2007).

Key:
Aorta [1] = assay: Vasorelaxant activity against KCl-induced contraction in Wistar rat aorta; format: functional, tissue-based
How it was run: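 Endothelium-intact aortic rings in physiological solution at 37 °C, gassed with 95% O2/5% CO2 and equilibrated 60 min. Compound added cumulatively (10^-6 to 10^-4 M; 0.3–3 or 0.3–10 µg/mL by solubility) on the plateau of 100 mM KCl depolarizing contraction. Response taken as % of initial KCl contraction. IC50 from sigmoidal fit, 95% CI, 3–6 determinations.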

Aorta [2] = assay: Vasorelaxant activity against KCl-induced contraction in Wistar rat aorta at 10 ug/ml; format: functional; design: scale not given: the % may be the effect or the level left
How it was run: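 Rat aortic rings at 37 °C, gassed with 95% O2/5% CO2 and equilibrated 60 min; first contraction with 100 mM KCl depolarizing solution. After washing, rings were preincubated 30 min with compound at 10 µg/mL (max 3 µg/mL if poorly soluble; DMSO ≤0.1% in bath) and KCl contraction repeated. Inhibition versus the control contraction after 40 min incubation; mean ± SEM of n.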

HeLa = assay: Cytotoxicity against human HeLa cells by MTT method; format: cell-based
How it was run: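 HeLa human cervix carcinoma cells; viability by MTT colorimetric assay. Absorbance expressed as percent of control, with camptothecin as positive control. IC50 given as mean ± SEM.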

Row | IC50 (Aorta [1]) | Compound | Activity (Aorta [2]) | IC50 (HeLa)
1 | 12.3 µM | CO[C@]1(C)[C@@H](Br)CC[C@@]2(C)[C@@H]3C[C@H]4C5C(=O)[C@@]3(CC[C@@H]21)C(=O)[C@]54C | 33% | > 150 µM
2 | – | CC1(C)C(=O)CC[C@]2(C)[C@H]3C[C@@H]4C5C(=O)[C@]3(CC[C@@H]12)[C@@H](O)[C@]54C | 90% | > 150 µM
3 | – | C[C@]12CCC(=O)[C@@](C)(CO)[C@@H]1CC[C@]13C(=O)C4[C@@H](C[C@@H]12)[C@]4(C)C3=O | 93.1% | –
4 | – | CC1(C)CCC[C@]2(C)[C@@H]1CC[C@@]13[C@H](O)C4[C@H](C[C@@H]21)[C@]4(C)[C@H]3O | 73.4% | > 150 µM
5 | – | CC1(C)C(=O)CC[C@]2(C)[C@@H]1CC[C@@]13C(=O)C4[C@H](C[C@H]12)[C@]4(C)C3=O | 84.4% | > 150 µM
6 | 46.2 µM | C=C[C@@]1(C)CC[C@H]2C(=CC[C@H]3C(C)(C)[C@@H](O)CC[C@]23C)C1 [ISOPIMARANE] | 54.6% | 87.8 µM
7 | 9.75 µM | C=C1[C@H]2CC[C@@]34C(=O)C5[C@H](C[C@H]3[C@]2(C)CC[C@@H]1Cl)[C@]5(C)C4=O | 28.5% | > 150 µM
8 | – | CC1(C)C(=O)CC[C@@]2(C)[C@H]1CC[C@]13C(=O)C4[C@@H](C[C@@H]12)[C@]4(C)C3=O | 91.4% | > 150 µM
9 | – | CC1(C)CCC[C@]2(C)[C@H]3CC[C@]4(C)CC(=O)[C@]3(CC[C@@H]12)[C@H]4O | 40.7% | 153 µM
10 | – | CC1(C)[C@H](O)CC[C@]2(C)[C@@H]1CC[C@@]13C(=O)C4[C@H](C[C@@H]21)[C@]4(C)[C@H]3O | 90.3% | > 150 µM
11 | – | CC(C)(C)[Si](C)(C)O[C@@]12CC[C@@]3(C)[C@@H](CC[C@]45C(=O)C6[C@@H](C[C@@H]43)[C@@]6(C)C5=O)[C@]1(C)C2 | – | > 150 µM
12 | 4.65 µM | CC1(C)CCC[C@]2(C)[C@@H]1CC[C@@]13C(=O)C4[C@H](C[C@@H]21)[C@]4(C)[C@H]3O | 17.9% | 138 µM
13 | 3.5 µM | C=C1CCC[C@]2(C)[C@@H]1CC[C@@]13C(=O)C4[C@H](C[C@H]12)[C@]4(C)C3=O | 9.2% | 128 µM
14 | – | C=C1[C@H]2CC[C@@]34C(=O)C5[C@H](C[C@H]3[C@]2(C)CC[C@@H]1O)[C@]5(C)C4=O | 83.9% | > 150 µM
15 | – | C[C@@]12CCC(=O)[C@](C)(CBr)[C@H]1CC[C@@]13C(=O)C4[C@H](C[C@H]12)[C@]4(C)C3=O | 71.8% | > 150 µM
16 | 6.3 µM | C[C@@]12CCC(=O)[C@](C)(CO)[C@H]1CC[C@@]13CC4[C@H](C[C@H]12)[C@]4(C)C3 | 17% | 40.4 µM
17 | – | C[C@@H]1C(=O)[C@]23CC[C@H]4C(C)(C)C(=O)CC[C@]4(C)[C@H]2C[C@@H]1CC3=O | 87.9% | > 150 µM

Row | IC50 (Aorta [1]) | Compound | Activity (Aorta [2]) | IC50 (HeLa)
18 | 9.1 µM | CC1(C)CCC[C@]2(C)[C@H]3C[C@@H]4C5C(=O)[C@]3(CC[C@@H]12)[C@@H](O)[C@]54C | 22.1% | > 150 µM
19 | > 80 µM | CC1(C)C(=O)CC[C@@]2(C)[C@@H]3C[C@@H]4[C@@H]5C[C@@]3(CC[C@@H]12)C[C@@]45C | 65.6% | 33.5 µM
20 | > 80 µM | CC1(C)[C@H]2CC[C@@]34CC5[C@H](C[C@H]3[C@]2(C)CC[C@@H]1O)[C@]5(C)C4 | 67.3% | 25.3 µM
21 | > 80 µM | C[C@@]12CC[C@H](O)[C@](C)(CO)[C@H]1CC[C@@]13CC4[C@H](C[C@H]12)[C@]4(C)C3 | – | 64 µM
22 | > 80 µM | C[C@@]1(C(O)CO)CC[C@@H]2C(O)(C1)C(O)C[C@H]1[C@@]2(C)CC[C@H](O)[C@]1(C)CO (some centres not stated) | – | –
23 | – | CC1(C)C(=O)CC[C@]2(C)[C@H]3C[C@@H]4C5C(=O)[C@]3(CC[C@@H]12)[C@H](I)[C@]54C | 95.7% | > 150 µM
24 | – | CC1(C)CCC[C@]2(C)[C@@H]1CC[C@@]13[C@H](O)C[C@](C)(CC[C@@H]21)[C@H]3O | 52.2% | > 150 µM
25 | 5.8 µM | CC1(C)CCC[C@]2(C)[C@@H]1CC[C@@]13C(=O)C4[C@H](C[C@H]12)[C@]4(C)C3=O | 14.5% | 118 µM
26 | – | CC1(C)C(=O)CC[C@]2(C)[C@@H]1CC[C@@]13C(=O)C4[C@H](C[C@@H]21)[C@]4(C)[C@H]3O | 92.7% | > 150 µM
27 | – | CC[C@@]1(O)C(=O)OCc2c1cc1n(c2=O)Cc2cc3ccccc3nc2-1 [CAMPTOTHECIN] | – | 0.5 µM
28 | 10 µM | C[C@@H]1C[C@@H](O)[C@H]2[C@@](C)(CO)CCC[C@]2(C)[C@@]1(O)CCc1ccoc1 [MARRUBENOL] | 7.9% | –
29 | > 80 µM | C/C(=C\CO)CCC[C@H](C)CCC[C@H](C)CCCC(C)C [TRANS-PHYTOL] | 81.4% | 46.6 µM
30 | – | C=C1[C@H]2CC[C@@]34C(=O)C5[C@H](C[C@H]3[C@]2(C)CC[C@@H]1Br)[C@]5(C)C4=O | 65.5% | > 150 µM
31 | – | CC1=CCC[C@]2(C)[C@@H]1CC[C@@]13C(=O)C4[C@H](C[C@H]12)[C@]4(C)C3=O | – | 125 µM
32 | – | CC1(C)CCC[C@]2(C)[C@H]3C[C@@H]4C5C(=O)[C@]3(CC[C@@H]12)[C@H](I)[C@]54C | 37.4% | 150 µM
33 | – | C=C1C[C@]23CC[C@H]4C(C)(C)C(=O)CC[C@]4(C)[C@H]2C[C@@H]1CC3=O | 60.6% | > 150 µM
